Data published in ChEMBL document CHEMBL1155264, “Synthesis of substituted-phenyl-1,2,4-triazol-3-thione analogues with modified D-glucopyranosyl residues and their antiproliferative activities” (Eur J Med Chem, 2009).

Tests used:
[1] = system: MCF7; experiment: Antiproliferative activity against human MCF7 cells after 24 hrs by MTT assay; assay type: functional, cell-based; conditions: MCF7, 24 h
How it was run: (§1)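 Cells plated at 1 × 10⁴ per well and cultured 24 h at 37 °C, 5% CO₂. Medium then replaced with fresh medium containing compound at varying concentrations, five wells per concentration, and incubated 24 h. MTT (5 mg/mL in phosphate buffer pH 7.4) added for 4 h at 37 °C. Absorbance read at 570 nm, blanked on cell-free medium. IC50 is 50% growth inhibition versus untreated control; mean ± SD, n = 3.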

[2] = system: Bel-7402; experiment: Antiproliferative activity against human Bel7402 cells after 24 hrs by MTT assay; assay type: functional, cell-based; conditions: Bel-7402, 24 h; how it was run: as §1

Row | Structure (SMILES) | IC50 [1] | IC50 [2]
1 | Oc1ccc(/C=N/n2c(-c3ccccc3)n[nH]c2=S)cc1 | 29.9 µM | 25.2 µM
2 | COc1cc(/C=N/n2c(-c3ccccc3)n[nH]c2=S)ccc1O | 26.3 µM | 19.6 µM
3 | O=c1[nH]cc(F)c(=O)[nH]1 [FLUOROURACIL] | 4.3 µM | 4.7 µM
4 | S=c1[nH]nc(-c2ccccc2)n1/N=C/c1ccc(Cl)cc1 | 30.5 µM | 24 µM
5 | CC(=O)OC[C@H]1O[C@@H](n2nc(-c3ccccc3)n(/N=C/c3ccccc3)c2=S)[C@H](OC(C)=O)[C@@H](OC(C)=O)[C@@H]1OC(C)=O | 18 µM | 10.7 µM
6 | S=c1[nH]nc(-c2ccccc2)n1/N=C/c1ccccc1 | 31.8 µM | 22.5 µM
